In ChEMBL document CHEMBL1132379, “2-thioether 5'-O-(1-thiotriphosphate)adenosine derivatives as new insulin secretagogues acting through P2Y-Receptors” (J Med Chem, 1999) one finds EC50 data, which are given here for 13 compounds.

The target of experiment [1] is T1, P2Y purinoceptor 1 (Meleagris gallopavo, UniProt P49652). Briefly: Agonistic activity for P2Y purinoceptor 1 of turkey erythrocyte membranes. It counts as functional. In outline:
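[³H]myoinositol-labeled washed turkey erythrocytes (18–24 h, 37 °C), membranes made by hypotonic lysis; phospholipase C measured as total [³H]inositol phosphates (ion-exchange) after 5 min at 30 °C with GTPγS, pH 7.0 Hepes medium. EC50 from four-parameter logistic fit; at least three experiments with different membrane preparations, duplicate assays.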

The target in experiment [2] is T1, P2Y purinoceptor 1. The experiment in a line: Compound was evaluated for its agonistic activity towards P2Y purinoceptor 1 in turkey erythrocyte membranes; NE=No effect. It counts as functional, cell membranes. In outline:
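Turkey erythrocytes labeled 18–24 h at 37 °C with 2-[3H]myoinositol in inositol-free DMEM, then lysed in hypotonic buffer (5 mM sodium phosphate pH 7.4, 5 mM MgCl2, 1 mM EGTA) to make membranes. Phospholipase C was assayed with GTPγS and graded nucleotide concentrations at 30 °C for 5 min, pH 7.0 Hepes medium. Total [3H]inositol phosphates were measured by ion-exchange chromatography. EC50 came from four-parameter logistic fits, ≥3 experiments on separate membrane preparations, duplicate assays.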

Molecules are shown by their SMILES.

T1 sequence (P49652 whole entry): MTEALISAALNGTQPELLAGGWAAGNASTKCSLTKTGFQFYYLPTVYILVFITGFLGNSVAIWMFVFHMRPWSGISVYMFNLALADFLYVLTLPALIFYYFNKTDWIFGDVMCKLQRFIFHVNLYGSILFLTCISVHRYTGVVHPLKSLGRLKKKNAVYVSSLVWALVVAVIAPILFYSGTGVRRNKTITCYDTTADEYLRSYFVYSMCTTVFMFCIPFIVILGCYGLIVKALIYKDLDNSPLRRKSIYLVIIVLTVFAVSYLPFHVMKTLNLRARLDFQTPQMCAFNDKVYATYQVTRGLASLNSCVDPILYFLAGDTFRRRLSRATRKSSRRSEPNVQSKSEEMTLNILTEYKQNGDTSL

`CCCCCCSc1nc(N)c2ncn([C@@H]3O[C@H](COP(=O)(O)O)[C@@H](O)[C@H]3O)c2n1`: at P2Y purinoceptor 1 [1], the EC50 is 60 nM.
Consider `Nc1nc(SCCc2ccc([N+](=O)[O-])cc2)nc2c1ncn2[C@@H]1O[C@H](COP(O)(O)=S)[C@@H](O)[C@H]1O`, for which the EC50 on P2Y purinoceptor 1 [1] came to 2360 nM.
Regarding `Nc1ncnc2c1ncn2[C@@H]1O[C@H](COP(O)(O)=S)[C@@H](O)[C@H]1O`, the EC50 result at P2Y purinoceptor 1 [2] is given as “Not Active”.
The compound `CCCCCCSc1nc(N)c2ncn(C3O[C@H](COP(O)(O)=S)[C@@H](O)[C@H]3O)c2n1` (stereo partly drawn) gave an EC50 on P2Y purinoceptor 1 [1] of 2790 nM.
With `Nc1nc(SCCc2ccc([N+](=O)[O-])cc2)nc2c1ncn2C1O[C@H](COP(=O)(O)OP(=O)(O)OP(=O)(O)O)[C@@H](O)[C@H]1O` (stereo partly drawn), the EC50 at P2Y purinoceptor 1 [1] is 12 nM.
In turn, `Nc1nc(SCCc2ccc([N+](=O)[O-])cc2)nc2c1ncn2C1O[C@H](COP(=O)(O)O)[C@@H](O)[C@H]1O` (stereo partly drawn) came in with an EC50 on P2Y purinoceptor 1 [1] of 3000 nM.
On P2Y purinoceptor 1 [1], `CCCCCCSc1nc(N)c2ncn(C3O[C@H](COP(=O)(O)OP(=O)(O)OP(=O)(O)O)[C@@H](O)[C@H]3O)c2n1` (stereo partly drawn) gave an EC50 of 10 nM.
On the same count and under the same terms, with `Nc1ncnc2c1ncn2C1O[C@H](COP(O)(=S)OP(=O)(O)OP(=O)(O)O)[C@@H](O)[C@H]1O` (stereo partly drawn) the figure was 6280 nM.
On the same count and under the same terms, for `CCCCCCSc1nc(N)c2ncn([C@@H]3O[C@H](COP(O)(=S)OP(=O)(O)OP(=O)(O)O)[C@@H](O)[C@H]3O)c2n1` (stereo in doubt; 5aA) the value was 17 nM; for `CCCCCCSc1nc(N)c2ncn([C@@H]3O[C@H](COP(O)(=S)OP(=O)(O)OP(=O)(O)O)[C@@H](O)[C@H]3O)c2n1` (stereo in doubt; 5aB), 21 nM; for `Nc1nc(SCCc2ccc([N+](=O)[O-])cc2)nc2c1ncn2[C@@H]1O[C@H](COP(O)(=S)OP(=O)(O)OP(=O)(O)O)[C@@H](O)[C@H]1O` (stereo in doubt; 5bA), 510 nM.
At P2Y purinoceptor 1 [1], `Nc1nc(SCCc2ccc([N+](=O)[O-])cc2)nc2c1ncn2[C@@H]1O[C@H](COP(O)(=S)OP(=O)(O)OP(=O)(O)O)[C@@H](O)[C@H]1O` (stereo in doubt; 5bB) registered an EC50 of 890 nM.
On the same count and under the same terms, for `Nc1ncnc2c1ncn2[C@@H]1O[C@H](COP(=O)(O)OP(=O)(O)OP(=O)(O)O)[C@@H](O)[C@H]1O` [ADENOSINE TRIPHOSPHATE] the value was 6350 nM.
